# Measurements: ChEMBL document CHEMBL3271979, “Inhibition of solid tumors by nitrosoureas. 1. Lewis lung carcinoma” (1977)
# The source made the active and inactive calls. The rule behind the calls is not given here.
# Test system: Mus musculus
# Test: Antitumor activity against mouse advanced Lewis lung carcinoma allografted in ip dosed BDF1 mouse assessed as complete regression of established tumor administered as single dose on day 6 or 7 post-tumor implantation
# Format: functional, organism-based
# Method in brief: (§1)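 BDF1 mice (C57Blk/6 × DBA/2) implanted sc by trocar with Lewis lung tumor fragments of about 40 mg, taken only from bacteriologically sterile donor tumors. Mice bearing tumors of about 400 mg (day 6-7) were selected. Each received a single ip dose on day 7, at or below the LD10 in normal mice. Groups were of 10 mice. Tumor weight was taken from calipers as w = ab²/2, measured at least twice weekly. Matched non-tumor mice served as toxicity controls.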
row,SMILES,inhibition
1,O=NN(CCCl)C(=O)NC1CCCC1,inactive
2,C[C@H]1CCC[C@@H](NC(=O)N(CCCl)N=O)C1 (relative stereo),inactive
3,O=NN(CCCl)C(=O)NC1CCS(=O)(=O)C1 (configuration not stated),inactive
4,CC[C@H]1CC[C@H](NC(=O)N(CCF)N=O)CC1,inactive
5,O=NN(CCCl)C(=O)N[C@H]1CC[C@@H](NC(=O)N(CCCl)N=O)CC1,inactive
6,C[C@H]1CC[C@@H](NC(=O)N(CCCl)N=O)CC1,inactive
7,O=NN(CCF)C(=O)N[C@H]1CC[C@@H](C(=O)O)CC1,inactive
8,O=NN(CCCl)C(=O)NC1CC2CCC1C2 (configuration not stated),inactive
9,O=NN(CCCl)C(=O)N[C@@H]1CCC[C@H](C(=O)O)C1 (relative stereo),inactive
10,CC(C)[C@H]1CC[C@H](NC(=O)N(CCF)N=O)CC1,inactive
11,O=NN(CCCl)C(=O)NC1C=CCCC1 (configuration not stated),inactive
12,CC(=O)O[C@H]1CC[C@H](NC(=O)N(CCF)N=O)CC1,inactive
13,O=NN(CCF)C(=O)N[C@H]1CC[C@H](NC(=O)N(CCCl)N=O)CC1,inactive

# Test system: Mus musculus
# Test: Antitumor activity against mouse advanced Lewis lung carcinoma allografted in ip dosed BDF1 mouse assessed as disease cure administered as single dose on day 6 or 7 post-tumor implantation
# Format: functional, organism-based
# Method in brief: as §1
row,SMILES,Activity
1,O=NN(CCCl)C(=O)NC1CC2CCC1C2 (configuration not stated),inactive

# Test system: not listed separately
# Test: Antitumor activity against mouse advanced Lewis lung carcinoma allografted in ip dosed BDF1 mouse assessed as increase in host lifespan administered as single dose on day 6 or 7 post-tumor implantation
# Format: functional
# Method in brief: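 Advanced Lewis lung model: about 40 mg fragments implanted sc by trocar into BDF1 mice, and mice with tumors of about 400 mg (day 6-7) selected. Tumor weight from calipers, w = ab²/2. Agent given as one ip dose in distilled water or physiological saline. Nontumor-bearing mice received matching doses as toxicity controls.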
row,SMILES,ILS
1,O=NN(CCCl)C(=O)NC1CCCC1,<25%
2,C[C@H]1CCC[C@@H](NC(=O)N(CCCl)N=O)C1 (relative stereo),<25%
3,O=NN(CCCl)C(=O)NC1CCS(=O)(=O)C1 (configuration not stated),<25%
4,CC[C@H]1CC[C@H](NC(=O)N(CCF)N=O)CC1,<25%
5,O=NN(CCCl)C(=O)N[C@H]1CC[C@@H](NC(=O)N(CCCl)N=O)CC1,<25%
6,C[C@H]1CC[C@@H](NC(=O)N(CCCl)N=O)CC1,<25%
7,O=NN(CCF)C(=O)N[C@H]1CC[C@@H](C(=O)O)CC1,<25%
8,O=NN(CCCl)C(=O)NC1CC2CCC1C2 (configuration not stated),>25%
9,O=NN(CCCl)C(=O)N[C@@H]1CCC[C@H](C(=O)O)C1 (relative stereo),<25%
10,CC(C)[C@H]1CC[C@H](NC(=O)N(CCF)N=O)CC1,<25%
11,O=NN(CCCl)C(=O)NC1C=CCCC1 (configuration not stated),<25%
12,CC(=O)O[C@H]1CC[C@H](NC(=O)N(CCF)N=O)CC1,<25%
13,O=NN(CCF)C(=O)N[C@H]1CC[C@H](NC(=O)N(CCCl)N=O)CC1,<25%
